Results from ChEMBL document CHEMBL5346913, “C-glycosides analogues of the okadaic acid central fragment exert neuroprotection via restoration of PP2A-phosphatase activity: A rational design of potential drugs for Alzheimer's disease targeting tauopathies” (Eur J Med Chem, 2023).
Activity calls are given as the source filed them. The calls are words filed in the database; no cut-off is given here.

Experiments:
[1] = tested on: SH-SY5Y; assay: Neuroprotective activity against rotenone/oligomycin-induced oxidative stress in human SH-SY5Y cells assessed as protection against cell death at 1 uM incubated for 20 to 24 hrs by MTT assay relative to control; settings: time 20-24 hrs
[2] = tested on: SH-SY5Y; assay: Activation of PP2A in human SH-SY5Y cells assessed as restoration of cytostatin-induced phosphatase activity inhibition at 1 uM preincubated with compound for 24 hrs followed by okadaic acid addition and measured after 18 hrs by pNPP method; assay type: cell-based; settings: filed as activator, time 42.0 hrs, in the assay text read “followed by cytostatin addition” for “followed by okadaic acid addition”
In short: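 Cells were SH-SY5Y (70000/well), preincubated 24 h with compound, then given cytostatin 2 μM plus compound 1 μM for 18 h; pNPP-measured phosphatase activity normalized to untreated control; mean ± SEM, at least 3 independent experiments.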

[3] = tested on: SH-SY5Y; assay: Neuroprotective activity against cytostatin-induced cytotoxicity in human SH-SY5Y cells assessed as protection against cell death at 1 uM […] by MTT assay relative to control; assay type: functional
[4] = tested on: Cortical neurone; assay: Neuroprotective activity against glutamate-induced excitotoxicity in rat cortical neurons assessed as protection against cell damage at 1 uM preincubated with compound for 24 hrs followed by glutamate addition and measured after 20 hrs by MTT assay relative to control; assay type: functional; settings: time 44 hrs
[5] = tested on: SH-SY5Y; assay: Neuroprotective activity against okadaic acid-induced cytotoxicity in human SH-SY5Y cells assessed as protection against cell death at 1 uM incubated for 24 hrs by MTT assay relative to control; assay type: functional
In short: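 SH-SY5Y cells were pre-incubated 24 h with compound at 1 μM, then co-incubated with okadaic acid 20 nM for 20 h. Viability was read by MTT reduction. Results are % protection relative to okadaic acid-treated cells without compound, as mean ± SEM of at least 4 independent experiments.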

[6] = tested on: SH-SY5Y; assay: Activation of PP2A in human SH-SY5Y cells assessed as restoration of okadaic acid-induced phosphatase activity inhibition at 1 uM preincubated with compound for 24 hrs followed by okadaic acid addition and measured after 18 hrs by pNPP method; assay type: cell-based; settings: time 42.0 hrs
In short: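 SH-SY5Y cells (MEM/F12, 10% FBS, 70000 cells/well) preincubated 24 h with compound, then exposed to OA 15 nM plus compound 1 μM for 18 h; phosphatase activity by pNPP method, normalized to untreated control; mean ± SEM, at least 4 independent experiments.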

[7] = tested on: HEK293T; assay: Activation of GFP-tagged PP2A-B55alpha (unknown origin) transfected in HEK293T cells using K-R-pT-I-R-R peptide as substrate assessed as recovery of OA-induced PP2A inhibition by measuring increase in substrate phospho hydrolysis at 1 uM measured at 15 to 30 mins by Malachite green method; assay type: cell-based; settings: Homo sapiens, filed as activator, time 15-30 min
[8] = target: Microtubule-associated protein tau (Homo sapiens) (UniProt P10636); assay: Inhibition of okadaic-acid induced tau hyperphosphorylation at Ser202/Thr205 residues in human SH-SY5Y cells at 0.1 uM preincubated with compound for 24 hrs followed by okadaic acid addition and measured after 20 hrs by Western blot analysis; assay type: cell-based; settings: time 44.0 hrs
In short: (§1)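 After 24 h preincubation with compound 0.1 μM, SH-SY5Y cells incubated 20 h with OA 20 nM plus compound; western blot for pTau (Ser202/Thr205) and pGSK-3β (Ser9); mean ± SEM of at least 3 independent experiments.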

[9] = tested on: Mus musculus; assay: Cognitive enhancing effect in LPS-induced mouse model of cognitive impairment assessed as fold change in time exploring the new object at 10 mg/ml, ip by object recognition test; assay type: functional
In short: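 Mice injected i.p. with LPS 1 mg/mL and co-injected i.p. with compound 10 mg/mL; object recognition test: day 1 arena familiarization, day 2 two identical objects, day 3 one replaced by an object differing in shape and size; exploration recorded 10 min; new vs old object exploration time compared; mean ± SEM.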

[10] = tested on: HEK293T; assay: Activation of GFP-tagged PP2A-B56alpha (unknown origin) transfected in HEK293T cells using K-R-pT-I-R-R peptide as substrate assessed as recovery of OA-induced PP2A inhibition by measuring increase in substrate phospho hydrolysis at 1 uM measured at 15 to 30 mins by Malachite green method; assay type: cell-based; settings: Homo sapiens, filed as activator, time 15-30 min
[11] = Permeability of the compound in porcine brain by spectrophotometry based PAMPA-BBB assay; settings: pig
[12] = target: Glycogen synthase kinase-3 beta (Homo sapiens) (UniProt P49841); assay: Inhibition of okadaic-acid induced GSK-3beta hyperphosphorylation at Ser9 residue in human SH-SY5Y cells at 0.1 uM preincubated with compound for 24 hrs followed by okadaic acid addition and measured after 20 hrs by Western blot analysis; assay type: cell-based; settings: time 44.0 hrs
In short: as §1

Sequence of Glycogen synthase kinase-3 beta (Homo sapiens) (P49841 whole entry, looked up): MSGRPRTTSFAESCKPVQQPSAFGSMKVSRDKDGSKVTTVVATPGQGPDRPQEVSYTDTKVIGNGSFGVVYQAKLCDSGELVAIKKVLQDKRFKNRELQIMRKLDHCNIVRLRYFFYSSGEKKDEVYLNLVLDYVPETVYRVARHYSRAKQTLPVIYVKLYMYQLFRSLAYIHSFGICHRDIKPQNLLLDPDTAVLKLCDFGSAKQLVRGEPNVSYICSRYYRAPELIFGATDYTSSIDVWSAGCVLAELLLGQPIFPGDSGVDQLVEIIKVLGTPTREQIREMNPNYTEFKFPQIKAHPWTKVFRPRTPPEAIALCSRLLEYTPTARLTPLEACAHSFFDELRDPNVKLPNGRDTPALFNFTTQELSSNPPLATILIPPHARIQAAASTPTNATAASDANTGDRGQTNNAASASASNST
Sequence of Microtubule-associated protein tau (Homo sapiens) (P10636 whole entry): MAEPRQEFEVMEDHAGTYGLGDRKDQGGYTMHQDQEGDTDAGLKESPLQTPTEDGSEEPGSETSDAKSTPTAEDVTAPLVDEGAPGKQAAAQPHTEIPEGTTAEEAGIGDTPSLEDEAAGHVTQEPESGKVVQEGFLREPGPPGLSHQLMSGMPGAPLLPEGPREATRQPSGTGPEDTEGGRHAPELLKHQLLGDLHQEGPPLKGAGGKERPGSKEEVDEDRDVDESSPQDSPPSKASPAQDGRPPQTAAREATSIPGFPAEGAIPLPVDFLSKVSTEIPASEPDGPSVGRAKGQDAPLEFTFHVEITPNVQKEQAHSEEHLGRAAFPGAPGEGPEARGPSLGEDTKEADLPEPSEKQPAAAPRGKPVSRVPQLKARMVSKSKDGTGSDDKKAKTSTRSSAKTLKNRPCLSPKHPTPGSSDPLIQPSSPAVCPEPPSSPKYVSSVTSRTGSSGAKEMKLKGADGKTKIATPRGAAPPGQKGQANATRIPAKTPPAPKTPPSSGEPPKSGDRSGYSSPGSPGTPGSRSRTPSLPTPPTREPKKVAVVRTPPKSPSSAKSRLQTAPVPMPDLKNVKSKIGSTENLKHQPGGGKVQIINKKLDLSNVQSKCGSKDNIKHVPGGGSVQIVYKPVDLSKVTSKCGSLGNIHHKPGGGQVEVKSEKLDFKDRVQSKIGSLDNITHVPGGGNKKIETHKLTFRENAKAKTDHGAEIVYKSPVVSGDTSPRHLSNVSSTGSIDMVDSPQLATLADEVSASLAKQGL

Structure (SMILES)	Activity [1]	Activity [2]	Activity [3]	Activity [4]	Activity [5]	Activity [6]	Activity [7]	inhibition [8]	fold change (FC) [9]	Activity [10]	permeability [11]	Activity ([6]; filed as activator)	inhibition [12]
COc1ccc2[nH]cc(CCNC(C)=O)c2c1 [MELATONIN]	28%												
OC[C@@H](O)C[C@@H]1C=C[C@@H]2OC(c3ccccc3)OC[C@H]2O1 (some centres not stated)	27%	Active	54%	13%	73%								
C=CC[C@@H]1C=C[C@@H]2OC(C)(C)OC[C@H]2O1	63%		50%	8%	50%								
OCCC[C@@H]1C=C[C@@H]2OC(c3ccccc3)OC[C@H]2O1 (some centres not stated)	29%		52%	12%	82%								
O=C(OCCC[C@@H]1C=C[C@@H]2OC(c3ccccc3)OC[C@H]2O1)c1ccccc1 (some centres not stated)	7%		47%	8%	72%	inactive							
CC12CC3CC(C)(C1)CC(N)(C3)C2 [MEMANTINE]			57%	22%	60%								
CC1(C)OC[C@H]2O[C@H](C[C@@H](O)CO)C=C[C@@H]2O1	24%	Active	56%	15%	45%								
CC1(C)OC[C@H]2O[C@H](C[C@H](O)CO)C=C[C@@H]2O1	16%	Active	64%	20%	72%		Active	Active	2.4	Active	Permeable	Active	Active
O=C(OCCC[C@@H]1C=C[C@H](O)[C@@H](CO)O1)c1ccccc1	3%		1%	17%	20%	inactive							
OC[C@H](O)C[C@@H]1C=C[C@@H]2OC(c3ccccc3)OC[C@H]2O1 (some centres not stated)	10%	Active	21%	29%	40%							Active	
C=CC[C@@H]1C=C[C@@H]2OC(c3ccccc3)OC[C@H]2O1 (some centres not stated)	26%		49%	15%	80%								
CC1(C)OC[C@H]2O[C@H](CCCO)C=C[C@@H]2O1	5%		45%	6%	81%								
C=CC[C@@H]1C=C[C@H](O)[C@@H](CO)O1	30%	Active	45%	15%	72%								
CC1(C)OC[C@H]2O[C@H](CCCOC(=O)c3ccccc3)C=C[C@@H]2O1	15%		37%	17%	69%	inactive							
C=CC[C@@H]1C=C[C@H](OC(C)=O)[C@@H](COC(C)=O)O1	23%		47%	19%	84%								
